# Experimental data: ChEMBL document CHEMBL4152384, “Pyrtriazoles, a Novel Class of Store-Operated Calcium Entry Modulators: Discovery, Biological Profiling, and in Vivo Proof-of-Concept Efficacy in Acute Pancreatitis” (J Med Chem, 2018)
# Calls of active or inactive are those of the source. The rule behind the calls is not given here.
# What was measured:
# [1] = test system: Jurkat; assay: (§1) Induction of store-operated calcium entry in human Jurkat cells assessed as induction of store-operated calcium entry by measuring residual activity at 10 uM preincubated for 30 mins followed by tBhQ-mediated Ca2+ depletion and Ca2+ re-addition to extracellular solution measured for 600 secs by Fluo-4 AM-based fluorometric assay relative to control; format: cell-based
# [2] = target: T1, Stromal interaction molecule 1 & 2/Calcium release-activated calcium channel protein 1 (Mus musculus) (UniProt Q8BWG9+P70302+P83093); assay: (§2) Modulation of STIM1/STIM2/Orai1 in mouse BV2 cells assessed as induction of store-operated calcium entry by measuring residual activity at 10 uM preincubated for 30 mins followed by tBhQ-mediated Ca2+ depletion and Ca2+ re-addition to extracellular solution measured for 600 secs by Fluo-4 AM-based fluorometric assay relative to control; format: cell-based
# [3] = target: T2, Short transient receptor potential channel 1 & 3/Stromal interaction molecule 1/Calcium release-activated calcium channel protein 1 (Homo sapiens) (UniProt Q96D31+Q13507+Q13586+P48995); assay: as §2, with “TRPC1/TRPC3/STIM1/Orai1” for “STIM1/STIM2/Orai1”, “HEK” for “mouse BV2”; format: cell-based
# T2 sequence (P48995 whole entry partner): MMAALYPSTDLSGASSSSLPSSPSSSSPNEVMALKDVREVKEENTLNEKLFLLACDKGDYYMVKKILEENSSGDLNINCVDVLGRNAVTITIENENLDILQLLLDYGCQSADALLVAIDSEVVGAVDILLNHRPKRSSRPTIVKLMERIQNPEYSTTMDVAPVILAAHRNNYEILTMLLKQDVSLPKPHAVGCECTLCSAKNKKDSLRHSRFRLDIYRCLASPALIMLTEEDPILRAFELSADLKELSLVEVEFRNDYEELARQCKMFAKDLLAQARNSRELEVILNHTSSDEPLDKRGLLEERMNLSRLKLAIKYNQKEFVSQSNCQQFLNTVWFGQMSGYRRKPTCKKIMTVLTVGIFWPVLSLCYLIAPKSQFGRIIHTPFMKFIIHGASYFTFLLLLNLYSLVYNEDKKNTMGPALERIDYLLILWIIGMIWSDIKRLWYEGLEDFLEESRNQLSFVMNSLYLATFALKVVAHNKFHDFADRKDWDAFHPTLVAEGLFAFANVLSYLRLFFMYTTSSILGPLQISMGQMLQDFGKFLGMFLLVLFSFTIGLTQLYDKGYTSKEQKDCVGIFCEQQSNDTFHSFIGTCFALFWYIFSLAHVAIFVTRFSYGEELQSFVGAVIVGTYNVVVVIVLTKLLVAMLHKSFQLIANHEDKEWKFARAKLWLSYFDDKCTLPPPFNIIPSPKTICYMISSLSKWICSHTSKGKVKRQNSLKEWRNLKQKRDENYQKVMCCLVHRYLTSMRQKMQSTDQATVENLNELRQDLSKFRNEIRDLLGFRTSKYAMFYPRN
# T2 sequence (Q13507 whole entry partner): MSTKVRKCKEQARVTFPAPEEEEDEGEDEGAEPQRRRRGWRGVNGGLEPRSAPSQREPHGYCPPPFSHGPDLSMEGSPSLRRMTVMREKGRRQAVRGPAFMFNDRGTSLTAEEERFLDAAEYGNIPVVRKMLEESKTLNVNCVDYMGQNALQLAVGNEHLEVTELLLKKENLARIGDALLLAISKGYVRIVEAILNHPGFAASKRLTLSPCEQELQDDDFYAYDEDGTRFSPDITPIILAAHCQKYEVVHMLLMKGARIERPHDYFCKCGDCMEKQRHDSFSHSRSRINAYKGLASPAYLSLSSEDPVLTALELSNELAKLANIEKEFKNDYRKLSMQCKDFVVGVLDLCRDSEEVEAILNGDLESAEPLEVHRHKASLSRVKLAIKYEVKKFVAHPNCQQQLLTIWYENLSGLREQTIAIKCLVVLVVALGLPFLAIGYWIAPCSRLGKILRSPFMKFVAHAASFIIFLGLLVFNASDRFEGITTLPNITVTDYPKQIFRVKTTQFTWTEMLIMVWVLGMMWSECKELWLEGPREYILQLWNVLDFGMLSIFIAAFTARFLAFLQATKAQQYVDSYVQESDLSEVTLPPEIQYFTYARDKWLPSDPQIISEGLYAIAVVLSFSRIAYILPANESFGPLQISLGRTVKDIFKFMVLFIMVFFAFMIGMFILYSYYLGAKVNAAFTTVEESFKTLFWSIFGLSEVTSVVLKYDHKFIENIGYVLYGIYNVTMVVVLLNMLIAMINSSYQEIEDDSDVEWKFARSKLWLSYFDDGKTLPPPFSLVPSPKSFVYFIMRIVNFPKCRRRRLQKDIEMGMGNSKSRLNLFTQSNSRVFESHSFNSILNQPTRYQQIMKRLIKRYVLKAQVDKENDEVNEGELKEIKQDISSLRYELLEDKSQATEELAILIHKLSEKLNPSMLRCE
# T2 sequence (Q13586 23-685 partner limits assumed): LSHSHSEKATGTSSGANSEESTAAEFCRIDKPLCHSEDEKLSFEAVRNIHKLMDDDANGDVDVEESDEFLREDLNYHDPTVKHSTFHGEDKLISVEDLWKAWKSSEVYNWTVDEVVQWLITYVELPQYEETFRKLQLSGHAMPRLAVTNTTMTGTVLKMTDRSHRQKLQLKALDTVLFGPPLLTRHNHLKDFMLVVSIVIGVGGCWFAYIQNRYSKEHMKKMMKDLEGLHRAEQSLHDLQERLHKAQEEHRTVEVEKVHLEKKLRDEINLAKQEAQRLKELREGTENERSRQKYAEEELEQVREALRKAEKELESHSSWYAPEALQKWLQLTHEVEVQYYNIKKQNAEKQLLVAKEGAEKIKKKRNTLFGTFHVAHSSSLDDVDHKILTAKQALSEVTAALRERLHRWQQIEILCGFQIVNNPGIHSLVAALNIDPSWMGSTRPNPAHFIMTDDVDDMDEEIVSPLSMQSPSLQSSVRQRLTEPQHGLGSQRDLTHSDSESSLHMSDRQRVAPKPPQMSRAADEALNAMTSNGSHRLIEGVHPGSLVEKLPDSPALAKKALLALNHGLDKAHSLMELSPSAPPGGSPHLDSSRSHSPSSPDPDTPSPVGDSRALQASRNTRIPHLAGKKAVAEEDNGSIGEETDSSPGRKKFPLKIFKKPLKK
# T2 sequence (Q96D31 whole entry): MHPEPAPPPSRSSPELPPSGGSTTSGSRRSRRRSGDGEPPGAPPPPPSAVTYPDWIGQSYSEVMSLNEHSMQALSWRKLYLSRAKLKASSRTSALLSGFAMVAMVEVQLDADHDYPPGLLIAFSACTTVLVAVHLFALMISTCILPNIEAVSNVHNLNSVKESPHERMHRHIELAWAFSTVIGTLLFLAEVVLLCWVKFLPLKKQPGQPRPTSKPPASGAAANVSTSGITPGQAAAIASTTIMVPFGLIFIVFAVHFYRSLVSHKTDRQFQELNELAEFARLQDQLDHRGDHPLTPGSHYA
# [4] = target: Short transient receptor potential channel 1 & 3/Stromal interaction molecule 1/Calcium release-activated calcium channel protein 1 (Homo sapiens, UniProt P48995+Q13507+Q13586+Q96D31); assay: as §2, with “TRPC1/TRPC3/STIM1/Orai1” for “STIM1/STIM2/Orai1”, “HEK” for “mouse BV2”, “activity” for “activity at 10 uM”; format: cell-based
# [5] = target: Transient receptor potential cation channel subfamily V member 1 (Homo sapiens) (UniProt Q8NER1); assay: Antagonist activity at TRPV1 (unknown origin) expressed in HEK cells assessed as inhibition of capsaicin-induced calcium increase at 10 uM by fura-2-based assay; format: cell-based
# Chain of Transient receptor potential cation channel subfamily V member 1 (Homo sapiens) (Q8NER1 whole entry): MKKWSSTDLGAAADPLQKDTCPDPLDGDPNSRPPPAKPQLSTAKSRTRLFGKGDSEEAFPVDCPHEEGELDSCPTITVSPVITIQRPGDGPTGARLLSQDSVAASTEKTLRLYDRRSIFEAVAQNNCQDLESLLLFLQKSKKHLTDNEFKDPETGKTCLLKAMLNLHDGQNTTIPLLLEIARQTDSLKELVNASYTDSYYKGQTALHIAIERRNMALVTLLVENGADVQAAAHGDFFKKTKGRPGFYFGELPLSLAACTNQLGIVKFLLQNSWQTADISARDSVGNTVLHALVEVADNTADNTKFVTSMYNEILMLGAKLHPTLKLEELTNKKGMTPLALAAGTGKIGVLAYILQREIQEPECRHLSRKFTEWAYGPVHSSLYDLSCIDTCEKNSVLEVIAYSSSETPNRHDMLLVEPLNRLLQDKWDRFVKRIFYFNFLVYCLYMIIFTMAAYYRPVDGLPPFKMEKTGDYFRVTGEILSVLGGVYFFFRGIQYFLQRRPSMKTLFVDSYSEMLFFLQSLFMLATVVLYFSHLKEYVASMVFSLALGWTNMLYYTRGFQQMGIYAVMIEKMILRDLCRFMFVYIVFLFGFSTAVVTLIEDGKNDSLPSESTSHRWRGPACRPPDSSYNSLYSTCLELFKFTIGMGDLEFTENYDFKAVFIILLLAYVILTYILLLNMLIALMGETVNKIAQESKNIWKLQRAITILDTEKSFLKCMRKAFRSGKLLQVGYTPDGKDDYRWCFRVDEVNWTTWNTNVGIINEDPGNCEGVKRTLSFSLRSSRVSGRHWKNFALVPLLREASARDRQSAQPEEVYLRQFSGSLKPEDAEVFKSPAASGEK
# Outline: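 TRPV1-overexpressing Hek cells; calcium rise evoked by capsaicin (100 nM), test compounds at 10 μM; peak amplitude read out; mean ± SEM of 600 cells from 30 plates on four separate experimental days.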
# [6] = Cytotoxicity against HEK cells assessed as cell viability at 10 uM by MTT assay relative to control; format: cell-based; conditions: human, read-out: Activity
# Outline: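 Hek cells treated 24 h with compound at 10 μM; viability determined by MTT assay.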
# [7] = target: Transient receptor potential cation channel subfamily M member 8 (Homo sapiens) (UniProt Q7Z2W7); assay: Antagonist activity at TRPM8 (unknown origin) expressed in HEK cells assessed as inhibition of menthol -mediated calcium increase at 10 uM by fura-2-based assay; format: cell-based
# Chain of Transient receptor potential cation channel subfamily M member 8 (Homo sapiens) (Q7Z2W7 whole entry, looked up): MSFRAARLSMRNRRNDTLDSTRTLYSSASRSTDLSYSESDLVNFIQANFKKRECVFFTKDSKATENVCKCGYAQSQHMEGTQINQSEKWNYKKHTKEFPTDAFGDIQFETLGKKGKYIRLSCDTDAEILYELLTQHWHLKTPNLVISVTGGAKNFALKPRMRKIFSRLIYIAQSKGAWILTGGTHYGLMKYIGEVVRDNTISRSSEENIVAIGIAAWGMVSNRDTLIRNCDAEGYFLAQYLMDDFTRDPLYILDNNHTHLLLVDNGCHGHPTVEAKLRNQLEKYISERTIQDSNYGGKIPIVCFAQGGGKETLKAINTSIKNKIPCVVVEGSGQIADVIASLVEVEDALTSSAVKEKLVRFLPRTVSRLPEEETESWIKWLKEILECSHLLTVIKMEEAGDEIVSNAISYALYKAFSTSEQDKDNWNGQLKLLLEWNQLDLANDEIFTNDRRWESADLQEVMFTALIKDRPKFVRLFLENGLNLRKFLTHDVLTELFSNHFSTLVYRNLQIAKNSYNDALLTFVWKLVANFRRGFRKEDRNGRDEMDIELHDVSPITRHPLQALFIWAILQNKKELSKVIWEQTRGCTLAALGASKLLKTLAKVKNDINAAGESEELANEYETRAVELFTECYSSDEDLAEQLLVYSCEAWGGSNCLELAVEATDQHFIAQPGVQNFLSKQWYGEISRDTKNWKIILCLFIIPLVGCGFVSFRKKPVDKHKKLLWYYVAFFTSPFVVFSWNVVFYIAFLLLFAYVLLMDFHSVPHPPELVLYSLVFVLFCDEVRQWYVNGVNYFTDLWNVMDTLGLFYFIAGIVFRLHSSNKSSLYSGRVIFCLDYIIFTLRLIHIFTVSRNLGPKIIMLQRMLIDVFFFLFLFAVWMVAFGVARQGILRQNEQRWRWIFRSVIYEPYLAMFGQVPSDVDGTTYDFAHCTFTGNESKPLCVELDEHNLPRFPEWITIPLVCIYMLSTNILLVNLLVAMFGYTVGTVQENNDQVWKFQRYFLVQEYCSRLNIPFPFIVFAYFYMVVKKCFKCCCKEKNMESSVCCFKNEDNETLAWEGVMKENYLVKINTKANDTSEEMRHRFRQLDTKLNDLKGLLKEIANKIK
# Outline: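 TRPM8-overexpressing Hek cells; calcium rise evoked by menthol (100 μM), test compounds at 10 μM; peak amplitude read out; mean ± SEM of 600 cells from 30 plates on four separate experimental days.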
# [8] = Metabolic stability in CD1 mouse plasma assessed as residual compound level at 50 uM after 30 mins by LC-UV analysis; format: ADME, cell-free; conditions: read-out: Stability
# Outline: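 Compounds incubated in mouse plasma for 30 min; percentage of residual substrate determined.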
# [9] = target: T2, Short transient receptor potential channel 1 & 3/Stromal interaction molecule 1/Calcium release-activated calcium channel protein 1 (Homo sapiens); assay: as §2, with “TRPC1/TRPC3/STIM1/Orai1” for “STIM1/STIM2/Orai1”, “HEK” for “mouse BV2”, “increase in peak amplitude” for “residual activity”, “3 to 100” for “10”; format: cell-based
# [10] = target: T2, Short transient receptor potential channel 1 & 3/Stromal interaction molecule 1/Calcium release-activated calcium channel protein 1 (Homo sapiens); assay: as §2, with “TRPC1/TRPC3/STIM1/Orai1” for “STIM1/STIM2/Orai1”, “HEK” for “mouse BV2”, “increase in AUC of calcium entry” for “residual activity”, “3 to 100” for “10”; format: cell-based
# [11] = test system: Jurkat; assay: as §1, with “increase in slope” for “residual activity”, “3 to 100” for “10”; format: cell-based
# [12] = test system: Jurkat; assay: as §1, with “increase in AUC of calcium entry” for “residual activity”, “3 to 100” for “10”; format: cell-based
# [13] = target: T3, ORAI1/STIM1 (Homo sapiens) (UniProt Q96D31+Q13586); assay: Modulation of Orai1/STIM1 (unknown origin) expressed in HEK cells assessed as potentiation of store-operated calcium currents in presence of 20 mM BAPTA by patch clamp assay relative to control; format: cell-based
# T3 sequence (Q13586 23-685 partner limits assumed): as the sequence (Q13586 23-685 partner limits assumed) above
# T3 sequence (Q96D31 whole entry): as the sequence (Q96D31 whole entry) above
# Outline: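 Whole-cell ISOC recorded in Hek cells stably overexpressing Orai1 and transiently expressing STIM1; internal solution strongly buffered with 20 mM BAPTA; compound at 10 μM versus untreated control.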
# [14] = target: T1, Stromal interaction molecule 1 & 2/Calcium release-activated calcium channel protein 1 (Mus musculus); assay: as §2, with “increase in peak amplitude” for “residual activity”, “3 to 100” for “10”; format: cell-based
# [15] = test system: voltage-gated calcium channel (Mus musculus); assay: Antagonist activity at voltage-gated calcium channels in C57/BL6 mouse cerebellar granule cells assessed as inhibition of KCl-induced voltage dependent calcium entry at 10 uM by fura-2-based assay
# [16] = target: T3, ORAI1/STIM1 (Homo sapiens); assay: Modulation of Orai1/STIM1 (unknown origin) expressed in HEK cells assessed as potentiation of store-operated calcium currents in presence of 20 mM BAPTA and 150 nM Ca2+ containing internal solution by patch clamp assay relative to control; format: cell-based
# [17] = species on record: Homo sapiens; assay: Modulation of Orai1/STIM1 (unknown origin) expressed in HEK cells assessed as potentiation of store-operated calcium currents by measuring reduction in time constant of channel activation in presence of 20 mM BAPTA and 150 nM Ca2+ containing internal solution by patch clamp assay relative to control; format: cell-based
# [18] = test system: Jurkat; assay: as §1, with “increase in peak amplitude” for “residual activity”, “3 to 100” for “10”; format: cell-based
# [19] = target: T1, Stromal interaction molecule 1 & 2/Calcium release-activated calcium channel protein 1 (Mus musculus); assay: as §2, with “increase in AUC of calcium entry” for “residual activity”, “3 to 100” for “10”; format: cell-based
# [20] = target: T1, Stromal interaction molecule 1 & 2/Calcium release-activated calcium channel protein 1 (Mus musculus); assay: as §2, with “increase in slope” for “residual activity”, “3 to 100” for “10”; format: cell-based
# [21] = target: T2, Short transient receptor potential channel 1 & 3/Stromal interaction molecule 1/Calcium release-activated calcium channel protein 1 (Homo sapiens); assay: as §2, with “TRPC1/TRPC3/STIM1/Orai1” for “STIM1/STIM2/Orai1”, “HEK” for “mouse BV2”, “increase in slope” for “residual activity”, “3 to 100” for “10”; format: cell-based
# [22] = target: T1, Stromal interaction molecule 1 & 2/Calcium release-activated calcium channel protein 1 (Mus musculus); assay: as §2, with “entry” for “entry by measuring residual activity”, “800” for “600”; format: cell-based
# Outline: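 Microplate Fluo-4 assay in mouse microglial BV-2 cells. Stores emptied with tBhQ (50 μM) in presence of compound (10 μM); extracellular Ca2+ re-added after 600 s and intracellular Ca2+ read fluorimetrically; SOCE expressed versus control.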
# [23] = test system: voltage-gated calcium channel (Mus musculus); assay: Antagonist activity at voltage-gated calcium channels in C57/BL6 mouse cerebellar granule cells assessed as inhibition of KCl-induced voltage dependent calcium entry at 10 uM by fura-2-based assay; remark: listed apart in the source
# [24] = target: T2, Short transient receptor potential channel 1 & 3/Stromal interaction molecule 1/Calcium release-activated calcium channel protein 1 (Homo sapiens); assay: as §2, with “TRPC1/TRPC3/STIM1/Orai1” for “STIM1/STIM2/Orai1”, “HEK” for “mouse BV2”, “entry” for “entry by measuring residual activity”, “800” for “600”; format: cell-based
# [25] = test system: Jurkat; assay: as §1, with “entry” for “entry by measuring residual activity”, “800” for “600”; format: cell-based
# [26] = Metabolic stability in CD1 mouse liver S9 fraction assessed as residual compound level at 50 uM after 1 hr; format: ADME, subcellular; conditions: read-out: Stability
# Outline: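 Hydrolytic stability measured in mouse liver S9 fraction; residual substrate quantified after 1 h incubation.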
# [27] = Drug metabolism in CD1 mouse liver microsomes assessed as ester group hydrolysis at 50 uM after 60 mins in presence of NADPH/UDPGA; format: ADME, microsome; conditions: 1 h
# [28] = Drug metabolism in CD1 mouse liver microsomes assessed as ester group hydrolysis at 50 uM after 60 mins in absence of NADPH/UDPGA; format: ADME, microsome; conditions: 1 h
# [29] = Drug metabolism in CD1 mouse liver microsomes assessed as 1-(4-(4-(3-Carboxyphenyl)-1H-1,2,3-triazol-1-yl)phenyl)-5-(trifluoromethyl)-1H-pyrazole-4-carboxylic Acid metabolite formation at 50 uM after 60 mins by mass spectroscopic analysis; format: ADME, microsome
# [30] = target: T1, Stromal interaction molecule 1 & 2/Calcium release-activated calcium channel protein 1 (Mus musculus); assay: as §2, with “100” for “10”; format: cell-based
# [31] = target: T2, Short transient receptor potential channel 1 & 3/Stromal interaction molecule 1/Calcium release-activated calcium channel protein 1 (Homo sapiens); assay: as §2, with “TRPC1/TRPC3/STIM1/Orai1” for “STIM1/STIM2/Orai1”, “HEK” for “mouse BV2”, “100” for “10”; format: cell-based
# [32] = test system: Jurkat; assay: as §1, with “100” for “10”; format: cell-based
# [33] = as §1, with “activity” for “activity at 10 uM”; format: cell-based
Activity [2] [%],Activity [3] [%],SMILES,Activity [1] [%],viability at 10 µM [6] [%],other results
56.7,30,CCOC(=O)c1cnn(-c2ccc(-c3cn(-c4cccc(C(=O)O)c4)nn3)cc2)c1C(F)(F)F,36.3,–,–
61.3,53,O=C(O)c1cccc(-c2cn(-c3ccc(-n4nc(C(F)(F)F)cc4C(F)(F)F)cc3)nn2)c1,61.7,–,–
62.3,81.4,CCOC(=O)c1cnn(-c2ccc(-c3cn(-c4ccncc4F)nn3)cc2)c1C(F)(F)F,67.1,–,–
–,10.3,O=C(Nc1ccc(-n2nc(C(F)(F)F)cc2C(F)(F)F)cc1)c1ccncc1F,–,70.3,IC50 [4]: 300 nM; inhibition [5]: Active; inhibition [7]: Active
–,6.4,CCOC(=O)c1cnn(-c2ccc(-n3cc(-c4cccc(C(=O)NO)c4)nn3)cc2)c1C(F)(F)F,–,67.5,–
–,10.5,O=C(O)c1cccc(-c2cn(-c3ccc(-n4ncc(C(=O)OCc5ccccc5)c4C(F)(F)F)cc3)nn2)c1,–,82.2,–
69.9,95.5,CCOC(=O)c1cnn(-c2ccc(-c3cn(CCCC(=O)O)nn3)cc2)c1C(F)(F)F,80.9,–,–
–,7.9,COC(=O)c1cnn(-c2ccc(-n3cc(-c4cccc(C(=O)O)c4)nn3)cc2)c1C(F)(F)F,–,69.2,"remaining at 0.5 h, 50 µM [8]: 6.5%"
153,142,CCOC(=O)c1cnn(-c2ccc(-c3cn(-c4ccc(Cl)cc4)nn3)cc2)c1C(F)(F)F,197,–,Activity [9]: Active; Activity [10]: Active; Activity [11]: Active; inhibition [5]: inactive; Activity [12]: Active; Activity [13]: Active; Activity [14]: Active; inhibition [15]: inactive; Activity [16]: inactive; Activity [17]: Active; Activity [18]: Active; Activity [19]: Active; inhibition [7]: inactive; Activity [20]: Active; Activity [21]: Active; Activity [22]: inactive; inhibition [23]: inactive; Activity [24]: inactive; Activity [25]: inactive
65.3,81.7,CCOC(=O)c1cnn(-c2ccc(-n3cc(-c4cccc(N)c4)nn3)cc2)c1C(F)(F)F,89.3,–,–
–,63.5,CCOC(=O)c1cnn(-c2ccc(NC(=O)c3cccc(C(=O)O)c3)cc2)c1C(F)(F)F,–,65.9,–
–,3.5,CC(C)OC(=O)c1cnn(-c2ccc(-n3cc(-c4cccc(C(=O)O)c4)nn3)cc2)c1C(F)(F)F,–,87.2,"IC50 [4]: 3100 nM; inhibition [5]: inactive; remaining at 0.5 h, 50 µM [8]: 87.7%; inhibition [15]: inactive; remaining at 1 h, 50 µM [26]: 81.3%; Drug metabolism [27]: Metabolite_Detected; inhibition [7]: inactive; Drug metabolism [28]: Metabolite_Detected; inhibition [23]: inactive; Drug metabolism [29]: Metabolite_Notdetected"
61.3,73.2,CCOC(=O)c1cnn(-c2ccc(-c3cn(-c4cccc(N)c4)nn3)cc2)c1C(F)(F)F,85.4,–,–
69.5,69.3,CCOC(=O)c1cnn(-c2ccc(-c3cn(-c4ccc(C(=O)O)cc4)nn3)cc2)c1C(F)(F)F,60.3,–,–
40.7,8.9,CCOC(=O)c1cnn(-c2ccc(NC(=O)C(Cl)=C(Cl)Cl)cc2)c1C(F)(F)F,6.1,28.6,"inhibition [5]: inactive; remaining at 0.5 h, 50 µM [8]: 20.4%; residual activity [30]: < 100%; residual activity [31]: < 100%; inhibition [7]: inactive; residual activity [32]: < 100%; IC50 [33]: 300 nM"
65,43.2,CCOC(=O)c1cnn(-c2ccc(-n3cc(-c4ccc(O)c(OC)c4)nn3)cc2)c1C(F)(F)F,21.6,–,–
59.9,52.1,CCOC(=O)c1cnn(-c2ccc(-n3cc(-c4ccc(C(=O)O)cc4)nn3)cc2)c1C(F)(F)F,67.7,–,–
